Assay results from ChEMBL document CHEMBL4219111, “Multifunctional 5,6-dimethoxybenzo[d]isothiazol-3(2H)-one-N-alkylbenzylamine derivatives with acetylcholinesterase, monoamine oxidases and β-amyloid aggregation inhibitory activities as potential agents against Alzheimer's disease” (Bioorg Med Chem, 2018).

Key:
[1] = biological target: T1, Amine oxidase [flavin-containing] A (Homo sapiens, UniProt P21397); experiment: Inhibition of recombinant human MAO-A using kynuramine as substrate after 30 mins by fluorescence assay
T1 sequence (P21397 whole entry): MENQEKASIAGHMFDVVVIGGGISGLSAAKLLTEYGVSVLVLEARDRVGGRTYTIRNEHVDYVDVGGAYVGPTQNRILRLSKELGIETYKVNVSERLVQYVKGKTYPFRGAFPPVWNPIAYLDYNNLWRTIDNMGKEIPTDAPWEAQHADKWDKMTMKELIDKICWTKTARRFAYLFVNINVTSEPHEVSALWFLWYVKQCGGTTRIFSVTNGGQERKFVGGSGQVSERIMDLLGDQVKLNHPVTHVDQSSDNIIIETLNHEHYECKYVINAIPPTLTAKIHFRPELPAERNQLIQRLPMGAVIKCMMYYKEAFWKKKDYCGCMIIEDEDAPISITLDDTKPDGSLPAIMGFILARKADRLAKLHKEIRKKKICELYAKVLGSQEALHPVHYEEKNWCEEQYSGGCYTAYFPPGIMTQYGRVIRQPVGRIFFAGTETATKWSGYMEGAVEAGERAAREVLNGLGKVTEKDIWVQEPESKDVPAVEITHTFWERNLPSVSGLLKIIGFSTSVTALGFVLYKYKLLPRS

Rattus norvegicus = species: Rattus norvegicus; experiment: Inhibition of rat serum BuChE using butyrylthiocholine iodide as substrate measured at 50 uM after 15 mins by Ellman's method relative to control
How it was run: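 Rat serum (25%) as enzyme source; modified Ellman method in […] pH 7.4 with 1 mmol/L butyrylthiocholine iodide and 0.2% DTNB; 37 °C for 15 min, absorbance at 405 nm. Percent inhibition at 50 µM test compound, each concentration in triplicate.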

[2] = biological target: Amyloid-beta precursor protein (Homo sapiens) (UniProt P05067); experiment: Inhibition of self-induced aggregation of amyloid beta (1 to 42) (unknown origin) at 25 uM after 24 hrs by thioflavin T fluorescence-based fluorometric method relative to control
How it was run: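 Aβ1-42 pretreated in HFIP 24 h at room temperature, dried, redissolved in DMSO. Peptide (25 µM final) incubated with compound (25 µM final) in 50 mM phosphate pH 7.4 for 24 h at 37 °C. ThT (5 µM) added in 50 mM glycine-NaOH pH 8.5; fluorescence read at ex 446/em 490 nm. Inhibition = (1 − IFi/IFc)×100 after background subtraction, triplicate.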

[3] = biological target: T2, Amine oxidase [flavin-containing] B (Homo sapiens, UniProt P27338); experiment: Inhibition of recombinant human MAO-B using kynuramine as substrate after 30 mins by fluorescence assay
T2 sequence (P27338 whole entry): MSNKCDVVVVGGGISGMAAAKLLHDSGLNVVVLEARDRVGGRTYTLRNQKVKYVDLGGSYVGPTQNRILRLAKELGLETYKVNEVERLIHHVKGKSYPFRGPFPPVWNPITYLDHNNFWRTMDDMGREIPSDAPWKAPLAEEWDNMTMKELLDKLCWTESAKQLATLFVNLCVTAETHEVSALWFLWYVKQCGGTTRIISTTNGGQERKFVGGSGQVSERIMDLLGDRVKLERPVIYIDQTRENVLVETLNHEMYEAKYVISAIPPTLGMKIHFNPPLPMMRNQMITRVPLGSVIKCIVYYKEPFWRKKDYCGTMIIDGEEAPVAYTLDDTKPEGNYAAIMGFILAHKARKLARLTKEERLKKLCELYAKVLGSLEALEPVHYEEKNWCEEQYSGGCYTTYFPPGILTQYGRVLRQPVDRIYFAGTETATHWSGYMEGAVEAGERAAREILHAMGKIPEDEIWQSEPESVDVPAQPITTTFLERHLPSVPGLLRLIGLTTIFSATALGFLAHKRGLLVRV

Homo sapiens = species: Homo sapiens; experiment: Selectivity index, ratio of IC50 for recombinant human MAO-A to IC50 for recombinant human MAO-B
How it was run: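 Ratio of IC50s, each from a sigmoidal curve of initial kynuramine oxidation rate versus log inhibitor concentration. Curves used six concentrations within 0-100 µM, spanning at least three orders of magnitude. IC50s determined in triplicate.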

Acetylcholinesterase = Acetylcholinesterase (Electrophorus electricus, UniProt O42275); experiment: Inhibition of Electrophorus electricus AChE using acetylthiocholine iodide as substrate measured after 15 mins by Ellman's method
[4] = Antioxidant activity assessed as trolox equivalents of AAPH radical scavenging activity at 5 uM preincubated for 15 mins followed by AAPH addition measured every min for 90 mins by ORAC-FL assay; type: functional
How it was run: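 ORAC-FL in 75 mM phosphate buffer pH 7.4, 200 µL final. Sample plus fluorescein (150 nM final) pre-incubated 15 min at 37 °C, then AAPH added (12 mM final). Fluorescence read every minute for 90 min, ex 485/em 535 nm, normalized to FL+AAPH blank. Trolox standard 1-8 µM final; values given as µM Trolox equivalent per µM compound. Duplicate wells, at least three independent assays.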

[5] = biological target: T2, Amine oxidase [flavin-containing] B; experiment: Inhibition of recombinant human MAO-B at 10 uM using kynuramine as substrate after 30 mins by fluorescence assay relative to control; details: 0.5 h
How it was run: (§1)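 Recombinant human MAO-A or MAO-B, kynuramine substrate (45 µM for MAO-A, 30 µM for MAO-B), in 100 mM potassium phosphate pH 7.40 with 20.2 mM KCl and under 4% DMSO. Enzyme (7.5 µg/mL) starts the reaction; 30 min at 37 °C. Stopped with NaOH plus water, centrifuged, supernatant fluorescence read at ex 310/em 400 nm. Percent inhibition at 10 µM.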

[6] = Inhibition of rat serum BuChE using butyrylthiocholine iodide as substrate measured after 15 mins by Ellman's method
[7] = biological target: T1, Amine oxidase [flavin-containing] A; experiment: Inhibition of recombinant human MAO-A at 10 uM using kynuramine as substrate after 30 mins by fluorescence assay relative to control; details: 0.5 h; how it was run: as §1
[8] = Effective permeability of the compound at 100 ug/ml after 18 hrs by PAMPA-BBB assay

Chain of Amyloid-beta precursor protein (Homo sapiens) (P05067 whole entry): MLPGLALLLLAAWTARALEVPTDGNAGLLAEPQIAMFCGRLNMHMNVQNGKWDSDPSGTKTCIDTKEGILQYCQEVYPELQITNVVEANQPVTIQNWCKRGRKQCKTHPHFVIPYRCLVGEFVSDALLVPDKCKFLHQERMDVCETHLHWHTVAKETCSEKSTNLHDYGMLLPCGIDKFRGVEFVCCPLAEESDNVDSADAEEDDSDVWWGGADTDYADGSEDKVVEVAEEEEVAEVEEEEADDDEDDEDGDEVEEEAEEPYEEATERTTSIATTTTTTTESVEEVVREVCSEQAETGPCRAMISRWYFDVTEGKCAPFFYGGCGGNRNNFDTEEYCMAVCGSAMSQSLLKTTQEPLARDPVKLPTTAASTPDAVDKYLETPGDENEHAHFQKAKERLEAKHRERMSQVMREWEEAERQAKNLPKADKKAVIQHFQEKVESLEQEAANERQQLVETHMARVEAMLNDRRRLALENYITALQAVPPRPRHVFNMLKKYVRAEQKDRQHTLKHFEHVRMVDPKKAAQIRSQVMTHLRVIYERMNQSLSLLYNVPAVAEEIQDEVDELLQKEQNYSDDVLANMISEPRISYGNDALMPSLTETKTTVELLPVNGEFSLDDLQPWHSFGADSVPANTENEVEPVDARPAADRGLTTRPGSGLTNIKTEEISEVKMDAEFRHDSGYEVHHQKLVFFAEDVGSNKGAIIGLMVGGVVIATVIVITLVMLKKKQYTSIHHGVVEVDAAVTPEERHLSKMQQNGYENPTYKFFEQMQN
Chain of Acetylcholinesterase (O42275 whole entry): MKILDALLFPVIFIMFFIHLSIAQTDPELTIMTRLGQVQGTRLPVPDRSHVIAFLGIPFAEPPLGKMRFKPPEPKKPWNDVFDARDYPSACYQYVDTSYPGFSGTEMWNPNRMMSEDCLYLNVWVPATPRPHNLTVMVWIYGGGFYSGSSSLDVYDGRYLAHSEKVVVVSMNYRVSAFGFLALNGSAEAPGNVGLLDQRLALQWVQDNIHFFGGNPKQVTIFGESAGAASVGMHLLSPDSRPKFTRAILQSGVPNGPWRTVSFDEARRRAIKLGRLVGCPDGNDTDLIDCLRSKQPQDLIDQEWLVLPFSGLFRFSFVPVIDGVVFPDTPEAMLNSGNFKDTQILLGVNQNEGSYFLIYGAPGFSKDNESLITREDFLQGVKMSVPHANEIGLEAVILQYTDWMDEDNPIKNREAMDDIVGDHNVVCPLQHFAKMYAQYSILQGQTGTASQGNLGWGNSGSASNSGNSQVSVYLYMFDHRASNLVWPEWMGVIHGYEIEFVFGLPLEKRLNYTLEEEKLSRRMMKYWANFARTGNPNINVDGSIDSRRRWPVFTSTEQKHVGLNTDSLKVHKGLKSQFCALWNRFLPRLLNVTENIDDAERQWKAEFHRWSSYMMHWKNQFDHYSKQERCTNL

| SMILES | IC50 [1] [µM] | inhibition (Rattus norvegicus) [%] | inhibition [2] [%] | IC50 [3] [µM] | Ratio IC50 (Homo sapiens) | IC50 (Acetylcholinesterase) [µM] | Activity [4] [equiv] | inhibition at 10 µM [5] [%] | IC50 [6] [µM] | inhibition at 10 µM [7] [%] | Papp at 18 h, 100 ug/ml [8] [×10⁻⁶ cm/s] |
| --- | --- | --- | --- | --- | --- | --- | --- | --- | --- | --- | --- |
| CCN(CCCCn1sc2cc(OC)c(OC)cc2c1=O)Cc1ccccc1 | 19.9 | 21.8 | 9.4 | 20.1 | 0.99 | 0.8 | 0.53 |  |  |  |  |
| CCN(CCCn1sc2cc(OC)c(OC)cc2c1=O)Cc1ccccc1 | 9.9 | 12.3 | 19.6 |  |  | 6.65 | 0.84 | 46.3 |  |  |  |
| CCN(CCCCCCn1sc2cc(OC)c(OC)cc2c1=O)Cc1ccc(N(C)C)cc1 | 7.1 | 22.7 | 33.4 | 12.4 | 0.57 | 6.5 | 1.92 |  |  |  |  |
| COc1cc2sn(CCCCCCN(C)Cc3ccccc3)c(=O)c2cc1OC | 23 | 23.1 | 4.3 | 13.2 | 1.74 | 0.35 | 0.29 |  |  |  |  |
| CCN(CCCn1sc2cc(OC)c(OC)cc2c1=O)Cc1ccccc1OC | 15.5 | 18.9 | 12.4 |  |  | 8.3 | 0.82 | 37 |  |  |  |
| COc1ccccc1CN(C)CCCCCCn1sc2cc(OC)c(OC)cc2c1=O | 19.9 | 28.8 | 20.2 | 13.7 | 1.45 | 0.61 | 0.26 |  |  |  |  |
| COc1cc2c(cc1OC)C(=O)C(CC1CCN(Cc3ccccc3)CC1)C2 (stereo not drawn) [DONEPEZIL] |  |  |  |  |  |  |  |  | 21.4 |  |  |
| COc1ccccc1CN(C)CCCCn1sc2cc(OC)c(OC)cc2c1=O | 7.1 | 25.5 | 11.7 | 19.2 | 0.37 | 5.9 | 0.39 |  |  |  |  |
| COc1ccccc1CN(C)CCCCCCN1C(=O)c2cc(OC)c(OC)cc2S1(=O)=O |  | < 5 | 23.9 |  |  | 1.02 | 0.16 | 29.2 |  | 28.1 |  |
| CCN(CCCn1sc2cc(OC)c(OC)cc2c1=O)Cc1ccccc1N(C)C | 16.6 | 27.9 | 19.8 |  |  | 9.7 | 0.22 | 45.4 |  |  |  |
| COc1cc2s[nH]c(=O)c2cc1OC | 21 | 10.3 | 12.2 |  |  | 34.9 | 0.29 | 14 |  |  |  |
| CCN(CCCCCCn1sc2cc(OC)c(OC)cc2c1=O)Cc1ccccc1OC | 7.9 | 46.9 | 48 |  |  | 0.46 | 0.28 | 43.8 |  |  | 4.32 |
